Measurements taken from the EternaBench riboswitch data.

Tested on: MS2 coat protein
Assay: apparent Kd, MS2 coat protein; higher = weaker binding; RNA-MaP array; FMN 200 µM where present
In short: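 Designs on Illumina sequencing-chip clusters, transcribed by stalled E. coli RNA polymerase, were exposed to SNAP-549-labelled MS2 coat protein in doubling steps from 0.7 or 1.5 nM up to 3 µM, without and then with constant ligand. The buffer held 100 mM Tris-HCl pH 7.5, 80 mM KCl, 4 mM MgCl2, BSA, DTT, yeast tRNA and Tween-20. Apparent Kd values are medians of filtered per-cluster binding-curve fits to green signal normalised to red-channel RNA signal and control-cluster median Fmax.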

[1] = designed as: OFF switch for flavin mononucleotide, no ligand
[2] = ligand present: flavin mononucleotide, designed as: OFF switch for flavin mononucleotide
[3] = designed as: ON switch for flavin mononucleotide, no ligand
[4] = ligand present: flavin mononucleotide, designed as: ON switch for flavin mononucleotide

Sequence	apparent Kd [1]	apparent Kd [2]	apparent Kd [3]	apparent Kd [4]
GGUGCCAUGUAGAAGGCAGAUCUGAUUCAGAUCUGAGGAUAUACAUGAGGAUCACCCAUGUAAAGGCACCUCACGAGAGUGCAA	10.5 nM	34.6 nM		
CUGCCACAUGAGGAUCACCCAUGUGAGGAUAUGGCCUGUUUGGCGUGUGCUGGCUCUGUCAGAAGGCGCGUGGG	24.1 nM	33.9 nM		
AUCAUGUAAGGAUAUGACUACAUAAAAAAAAAAAAAUGUAGUCAGAAGGUACAUGAGGAUCACCCAUGUACAAA	22.2 nM	23.7 nM		
CUAUUGUGAGGAUAUCAGUAGUAAUACAAUAGUAUUACUACUGAGAAGGCACAUGAGGAUCACCCAUGUUCCUU	14.1 nM	32.8 nM		
GGUCGUCACAUUAACAUGAGGAUCACCCAUGUAUAAAGACAUGAGGAUAUGCAUCCUAAUUGGAUGCAGAAGGCAUGGACGACC			9.7 nM	6.13 nM
AGCUACGUUUCGUAGCAGUGUCAUCGAGAAGGCCCUUACGUGACAACAUGAGGAUCACCCAUGUGGGAGGAUAUCGAUGAUACA			11.8 nM	11.5 nM
AAAAAGGGAGGAUAUACAUGAGGAUCACCCAUGUAUCAGACGAAAAAGAGUCUGAAGUGUAGAAGGCCCAAAAA	18.3 nM	27.4 nM		
UUGGUAUUCGUAGGAUAUCUGUCGCCACCGUGUGGAGAAGGACGAACAUGAGGAUCACCCAUGUAUCAUGGUGUGGGCGUUGUU	85.8 nM	89.9 nM		
AAUAUAGAGCUGGACUCAAAAUAAACAUGAGGAUCACCCAUGUAGGAUAUCAGCACGAUAAGUGCUGAGAAGGACAUCCAGCUC	15.4 nM	14.2 nM		
AUGCUAUUAGGAUAUACAUGAGGAUCACCCAUGUCGCUCGAUCGACGGCUAAGACUAUGUAGAAGGGAUUACGU	95.7 nM	94.4 nM		
GUAGCUAUCGGAGGAUAUUCCUUGCGGAAACGCACAUGAGGAUCACCCAUGUAAAUAAAUAAUUGGGAGAAGGCCGAUAGCUAC			45 nM	14.9 nM
AGCAUGGUAGGAUAUACGGAGCAUUAGGGUUUGUUGUGUGGACAUGAGGAUCACCCAUGUAGAAGGGCCGUGCA	47 nM	64.2 nM		
GACUAGGCAGGAUAUACAUGAGGAUCACCCAUGUGUCUGCGAUAGGCACGUGAUUACUGUAGAAGGGCCUUGAC		44.1 nM		
CUUGUACAUGAGGAUCACCCAUGUUAGGAUAUCUCGCCGUCGGCUUGCCGACGGUAUUAGAGAAGGGACAAGGG	22.5 nM	26.7 nM		
UAUAUAUAGUAAGGAUAUAUAUUUUUUUUAUAAAUAGAAGGUACAGACAUGAGGAUCACCCAUGUUAUAAUAUGGACAUGUGGA	101 nM	101 nM		
CGUACACAUGAGGAUCACCCAUGUCAGAGGCGGUCAGGAUAUGGGCGGCAUCCGCUAUAGCCAGAAGGGACUGAUG			173 nM	73.6 nM
CCAGGCUGUGUGAGGAUAUGCUGGUCCUUGGAUCAGCAGAAGGCACAUGAGGAUCACCCAUGUGAAUAGCUUGG	16.9 nM	30 nM		
CUCAUGUGAGGAUAUAGUGCGUCUUCUAUUAUUAUUGAGUACUAGAAGGCACAUGAGGAUCACCCAUGUAGCAC	53.4 nM	54.3 nM		
GUUAUGCGGCAGGAUAUCCAUCCGCGGUAUGAUGGAGAAGGGCCGACAUGAGGAUCACCCAUGUGCGUCCUAAG	55.6 nM	198 nM		

Sequence	apparent Kd [1]	apparent Kd [2]	apparent Kd [3]	apparent Kd [4]
GGGUACACCGGAGGAUAUCAUGUAAAUACAUGAGGAUCACCCAUGUCGAUGGAGACAUCGGAGAUUGAGAAGGCCGAUGUACCG			155 nM	9.1 nM
UUAAAUCAUGUAGGAUAUGCAUGGCGAAGCUACGCAGAAGGACAUGAGGAUCACCCAUGUUCGAGCGUCUGAGUACAGAUGCAA	19.1 nM	59.8 nM		
UGGUACUAGGGAGGAUAUGGGAAGAUACAUGAGGAUCACCCAUGUUUAAGAAUGCCGAGAUGCAACUAGAAGGCCCUAGUACCU			371 nM	21.9 nM
AUCAUACAUGAGGAUCACCCAUGUUCCGGCAGGUCAGGAUAUAAAUCGAAUGAGUUCUAGUUAGAAGGGACAUCUA			49.3 nM	39.2 nM
AUUACAAUUGUAUACAUGAGGAUCACCCAUGUCAAAAGUCAUGAGGAUAUGGUAUUGUAGUUAUUCCAGAAGGCAUAAAGCUAA			29.2 nM	16.4 nM
UUCUUGGCAGGAUAUGCUCUUUUAGACAUGAGGAUCACCCAUGUGUUUAUUCUUUUUUUUGCAGAAGGGCCUUAAU	93.9 nM	88.8 nM		
UGCCGUUGAGGAUAUACAUUGAAUAAGAUUCAUGUAAAACUACAUGAGGAUCACCCAUGUAGAAGGCAAUGGCU	18.3 nM	29.6 nM		
AUGGAACAUGAGGAUCACCCAUGUGAGGAUAUGUGAGAAGGAUUUGAGAUGGAGAGGGACAGAAGGCACUAGGA	54.4 nM	37.9 nM		
AUAGAAAGAUUAAUAUGAUUACAUGAGGAUCACCCAUGUAUAAAGGAUAUCGACGUCAAUGACGUCGAGAAGGUUAUACAUAAU	24.2 nM	84 nM		
AAGUCGACGGUGAGGAUAUUAGUUGAACGACAGAUUAAGAAGGUACAUGAGGAUCACCCAUGUGGGUAGUGUUG	96 nM	98.6 nM		
CUCAUGUCAGGAUAUCAGUAGUAAAAAAAUAAAAUUACUACUGAGAAGGGACAUGAGGAUCACCCAUGUCCUGG	95.8 nM	17.9 nM		
GGGACUCUAAAUGGGCUGUCGACAUAGGAUAUGAUGUGCGACAUGAGGAUCACCCAUGUAACGAAUUAGAAGGGUGUAGGCAUG			574 nM	173 nM
AAAACGUGAGGAUAUGCACCAACCAAGGUUUUUCGGGUACGACAUGAGGAUCACCCAUGUAGAAGGCACGAAAA	16.2 nM	12.9 nM		
UUUAGUAUCUAGGAUAUCUAGUACAUAGUAUCUAGAGAAGGAGAUACAUGAGGAUCACCCAUGUUCUGUGUUCU	23.4 nM	58.4 nM		
GGAAGGUCAGGAUAUGCGAGGGAGUGGGAAAUAGGAUGGUAGCAGAAGGGACAUGAGGAUCACCCAUGUUAGGA	31 nM	27.3 nM		
GGACGUCACAUGAACAUGAGGAUCACCCAUGUAAAUUCUCAUGAGGAUAUGGUUCCUAAUUGGAACCAGAAGGCAUGGACGUCC			1450 nM	408 nM
GGACGACACAUGAACAUGAGGAUCACCCAUGUAAAUUCUCAUGAGGAUAUGGAUCCUAAUUGGAUCCAGAAGGCAUGGUCGUCC			1150 nM	380 nM
AUUAUUGACGAAGGAUAUGGAUACAUGAGGAUCACCCAUGUAUAAUUUGUGAUCAUAUAUAUGAUCCAGAAGGUCGUUGUUUAU	41 nM	63.8 nM		
AGUAACAGAGGAUAUACUGUUUUAUGUAUUUAUUAUUUUAAACAUGAGGAUCACCCAUGUAGAAGGCUGAAUGA	24.5 nM	23.3 nM		

Sequence	apparent Kd [1]	apparent Kd [2]	apparent Kd [3]	apparent Kd [4]
UGCAUACAUGAGGAUCACCCAUGUCAACUUAGUCGAGGAUAUGGGCAGCCCUGAGGCGAACCAGAAGGCGAAUUGU			73.5 nM	26.4 nM
CAUCAGUCUGUGAGGAUAUUGGUCGAGUGACUUAUUAAGAAGGCACAUGAGGAUCACCCAUGUGGGAAGUCAGG	24.3 nM	26.6 nM		
CAGUAUAACGAAGGAUAUGGAUACAUGAGGAUCACCCAUGUAUUUUUUGUGAUUUUAAAAUUGAUCCAGAAGGUCGUAUAACUG	31.1 nM	29.2 nM		
CGUCAUCAAGUGAGGAUAUCGUCAAAUCAAUCAGGCGAGAAGGCACAUGAGGAUCACCCAUGUCGACUCAUCAC	15.4 nM	22.2 nM		
GUAGAGUAAGGAUAUGUUGAAUAGGAUAGAAUGGUUAGAAAGCAGAAGGUACAUGAGGAUCACCCAUGUAAUGU	22.6 nM	21 nM		
AGUCCAGAAGGAUAUACAUAGGUGAUAAAAAAAAAAAAACUACAUGAGGAUCACCCAUGUAGAAGGUCUGGACA	61.9 nM	40 nM		
UUUAUUUUGCAAGGAUAUGUUUAAUUUUAGUUUCCUUAAACAUGAGGAUCACCCAUGUUAUACUUACAGAAGGUGCAUAAUUUU	90.6 nM	52.5 nM		
GGAUAGGACAGAGGAUAUACGUGCUAGAGAUACUAGCUAAUAAUCCUUACAUGAGGAUCACCCAUGUAGAAGGCUGUCCUAUCG	20 nM	45.1 nM		
AUGCUUAUCGAAGGAUAUGGUUACAUGAGGAUCACCCAUGUUAUGAUUGGUUACUUGUUUAGUUUCCAGAAGGUCGAUUAGUUA	58.8 nM	225 nM		
UUAAUUAUACAAGGAUAUCUAUUGUAGUUUCGACAUACAUGAGGAUCACCCAUGUUAGUAUGUUUAGAGAAGGUGUAUUUUCAG			28.1 nM	25.2 nM
UCAUUUCAGUUAGGAUAUUAAAACAUGACGAUACAUGAGGAUCACCCAUGUUAAGAAGGAACUAAUACAUAUAAUGCAAUGUUC	15.9 nM	13.2 nM		
GUAGCUAUCGGAGGAUAUUCAUACCGGAAACGGACAUGAGGAUCACCCAUGUGCCGAAAGGCUUGGGAGAAGGCCGAUAGCUAC			297 nM	18.5 nM
GGUUGUCAUCGUCGUCCUUUCGGUACAUGAGGAUCACCCAUGUAGGAUAUGCUGCAUUCGAUGUGGCAGAAGGGCAUGUGUGUU	25.5 nM	71.5 nM		
UUUAGUUGCGGGCAGGAUAUGUGUUAAAAUACAUGAGGAUCACCCAUGUGCGGGUAUAACACCCGACAGAAGGGCCAAUCGCGAC			73.6 nM	24.4 nM
CCUCCACAUGAGGAUCACCCAUGUCAGGAUAUCGUGUGUUUUUUUUCGGUCGCGCGUGCGAGAAGGGACGUCUU	22.1 nM	25 nM		
GCAGCACAGAUUUACAUGAGGAUCACCCAUGUCUAUUAAGAUGAGGAUAUGCAUCGAAUGAAGUUGCAGAAGGCAUUGUGCUGC			6.77 nM	5.78 nM
UAUAUGUCAGGAUAUUAGUAGUGGACGAAUAAGACUACUGCUGAGAAGGGACAUGAGGAUCACCCAUGUUCCUC	20.2 nM	172 nM		
AAUUCACAUGAGGAUCACCCAUGUAUUGCGAGCGCGAUUACGUAGGAUAUCCAUCAAAACAGAUAGGAGAAGGGCGUACUAUCU			253 nM	185 nM
